This is an account of results in ChEMBL document CHEMBL1125484, “Nonpeptide angiotensin II receptor antagonists: synthetic and computational chemistry of N-[[4-[2-(2H-tetrazol-5-yl)-1-cycloalken-1-yl]phenyl]methyl]imidazole derivatives and their in vitro activity” (J Med Chem, 1992).

Data set [1] in a line: Partition coefficient (logP). It is filed as physicochemical. As to conditions: octanol/water.
For data set [2], the target named is T1, Type-1 angiotensin II receptor B (Rattus norvegicus, UniProt P29089).
T1 sequence (P29089 whole entry): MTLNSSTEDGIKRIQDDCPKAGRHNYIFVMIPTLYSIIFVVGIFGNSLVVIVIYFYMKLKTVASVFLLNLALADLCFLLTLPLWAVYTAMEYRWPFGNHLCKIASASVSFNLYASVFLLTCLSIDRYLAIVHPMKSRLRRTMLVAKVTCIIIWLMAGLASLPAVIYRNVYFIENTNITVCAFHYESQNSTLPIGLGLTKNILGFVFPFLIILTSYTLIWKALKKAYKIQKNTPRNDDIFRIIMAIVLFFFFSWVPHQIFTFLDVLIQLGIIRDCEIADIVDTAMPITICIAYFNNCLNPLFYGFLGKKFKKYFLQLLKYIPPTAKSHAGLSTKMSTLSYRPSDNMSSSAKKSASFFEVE
Put plainly: Concentration required to inhibit binding of radioligand [125I]AII to angiotensin II receptor, type 1 in rat adrenal glomerulosa tissue. The essentials: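 Buffer was 50 mM Tris, 120 mM NaCl, 5 mM MgCl2, 1 mM DTT and 0.05% BSA, with 8–15 μg protein. Antagonists were tested at 10 nM–100 μM, and nonspecific binding was defined with 0.1 μM [Sar1,Ile8]AII. Bound ligand was filtered and gamma-counted in triplicate. IC50 was taken from the linear portion of the displacement curve.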

For the next data set, the species on record is Oryctolagus cuniculus. Briefly: pA2 value was determined by the compound's ability to antagonize the AII-induced contraction of rabbit aorta rings. It is filed as functional. The note with it: read-out: pA2 (converted). The essentials: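 Thoracic aorta rings (3 mm) from New Zealand white rabbits were held in 37 °C physiological salt solution aerated with 95% O2/5% CO2, and isometric tension was recorded. A cumulative AII curve (10^-10 to 10^-7 M) was run, the tissue washed, and the compound added in DMSO for 30 min before the AII curve was repeated. Responses were expressed as % of control maximum, with EC50s from four-parameter logistic fits.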

One may read the logP as a log measure of how a compound divides between an organic and an aqueous phase. A higher logP goes with higher lipophilicity. The term IC50 denotes the concentration needed to halve the response being measured. A higher IC50 goes with lower potency. In data set [1], `CCCCc1nc(Cl)c(CO)n1Cc1ccc(C2=C(c3nn[nH]n3)CCCCC2)cc1` had a logP of 4.9. In data set [2], this compound returned an IC50 of 2800 nM. Further, the Kb in the data set filed under Oryctolagus cuniculus is 468 nM.
In turn, `CCCCc1nc(Cl)c(C(=O)O)n1Cc1ccc(C2=C(c3nn[nH]n3)CCCCC2)cc1` yielded a logP in data set [1] of 5.37. In addition, in data set [2], the IC50 came out at 390 nM. The Kb in the data set listed under Oryctolagus cuniculus is 12 nM.
`CCCCc1nc(Cl)c(C(=O)O)n1Cc1ccc(-c2ccccc2-c2nn[nH]n2)cc1` [CARBOXYLIC ACID METABOLITE]: the logP in data set [1] was found to be 4.92. In addition, the Kb in the data set listed under Oryctolagus cuniculus was 0.234 nM.
On to `CCCCc1nc(Cl)c(CO)n1Cc1ccc(-c2ccccc2-c2nnn[nH]2)cc1` [LOSARTAN], for which the logP in data set [1] worked out at 4.45. Also, the Kb in the data set filed under Oryctolagus cuniculus was 3.8 nM.
For `CCCCc1nc(Cl)c(C(=O)O)n1Cc1ccc(C2=C(c3nn[nH]n3)CCCC2)cc1`, the logP in data set [1] stood at 4.81. In addition, in data set [2], the 50% inhibitory concentration (IC50) stood at 400 nM. In addition, the Kb in the data set filed under Oryctolagus cuniculus was 4.07 nM.
Take `CCCCc1nc(Cl)c(CO)n1Cc1ccc(C2=C(c3nnn[nH]3)CCC2)cc1`: in data set [1], the log partition coefficient (logP) came out at 3.78. In data set [2], the IC50 amounted to 3500 nM. Further, the Kb in the data set filed under Oryctolagus cuniculus is 355 nM.
As for `CCCCc1nc(Cl)c(C(=O)O)n1Cc1ccc(C2=C(c3nnn[nH]3)CCC2)cc1`, in data set [1], the logP is 4.25. Moreover, the IC50 in data set [2] worked out at 310 nM. For the same compound, the Kb in the data set filed under Oryctolagus cuniculus was 14.5 nM.
Consider `CCCCc1nc(Cl)c(CO)n1Cc1ccc(C2=C(c3nnn[nH]3)CCCC2)cc1`, for which the logP in data set [1] was 4.34. Besides, in the data set listed under Oryctolagus cuniculus, the Kb was 129 nM.
